Test results: ChEMBL document CHEMBL1926638, “Anti-cancer activity of 5-O-alkyl 1,4-imino-1,4-dideoxyribitols” (Bioorg Med Chem, 2011)
Activity calls are given as the source filed them. The calls are words filed in the database; no cut-off is given here.

Tests used:
SK-BR-3 [1] = assay: Cytotoxicity against human SKBR3 cells after 72 hrs by MTS assay; type: functional, cell-based
Procedure, shortened: (§1)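 SKBR3 (HER2+ breast cancer) cells exposed to compound for 72 h; number of metabolically active cells read by MTS tetrazolium reduction. Values are means of duplicate wells.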

Canavalia ensiformis = assay: Inhibition of jack beans alpha-mannosidase
SK-BR-3 [2] = assay: Cytotoxicity against human SKBR3 cells assessed as cell viability 1 to 400 uM after 72 hrs by MTS assay; type: functional, cell-based; procedure, shortened: as §1
SK-BR-3 [3] = assay: Cell cycle arrest in human SKBR3 cells assessed as accumulation in G0/G1 phase after 24 hrs by FITC-conjugated annexin-V propidium iodide based flow cytometric analysis; type: functional
Procedure, shortened: (§2)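 SKBR3 cells treated with compound, then cell-cycle distribution examined (G0/G1 and S fractions); at higher concentrations DNA fragmentation and hypodiploid nuclei scored. Described as preliminary assays.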

Jurkat [4] = assay: Induction of apoptosis in human Jurkat cells assessed as late apoptotic cells at 10 uM after 24 hrs by annexin V-7AAD double staining based flow cytometric analysis; type: functional
Procedure, shortened: (§3)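 JURKAT cells treated with compound. Apoptosis quantified by annexin-V/7-AAD staining and flow cytometry: early apoptotic = annexin V+7AAD−, late = annexin V+7AAD+. At 10 µM, a time course of cell death was also run.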

[5] = Induction of apoptosis in human CD34-positive and CD38-deficient hematopoietic progenitor cells assessed as late apoptotic cells at 10 uM after 24 hrs by annexin V-7AAD double staining based flow cytometric analysis
SK-BR-3 [6] = assay: Cytotoxicity in human SKBR3 cells assessed as increase in intracellular vacuolization after 6 to 12 hrs; type: functional, cell-based
SK-BR-3 [7] = assay: Cytotoxicity against human SKBR3 cells assessed as cell death at 6.25 uM after 72 hrs by MTS assay; type: functional, cell-based
SK-BR-3 [8] = assay: Induction of apoptosis in human SKBR3 cells assessed as DNA fragmentation after 24 hrs by annexin-V propidium iodide based flow cytometric analysis; type: functional, cell-based; procedure, shortened: as §2
Jurkat [9] = assay: Induction of apoptosis in human Jurkat cells assessed as early apoptotic cells at 10 uM after 24 hrs by annexin V based flow cytometric analysis; type: functional; procedure, shortened: as §3
Jurkat [10] = assay: Induction of apoptosis in human Jurkat cells assessed as cell death at 10 uM after 24 hrs by annexin V-7AAD double staining based flow cytometric analysis; type: functional
Procedure, shortened: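 Jurkat T-ALL cells exposed to 10 µM for 24 h (time-course series). Apoptosis quantified by annexin V and 7-AAD staining with flow cytometry. Early apoptotic = annexin V+/7AAD−, late apoptotic = annexin V+/7AAD+. Viability monitored in parallel by trypan blue exclusion. Values given as percent cell death.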

Jurkat [11] = assay: Cytotoxicity against human Jurkat cells by trypan blue assay; type: functional, cell-based
Procedure, shortened: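 JURKAT cells exposed to compound; viability monitored by Trypan blue exclusion.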

Jurkat [12] = assay: Induction of apoptosis in human Jurkat cells assessed as cell death at 10 uM by annexin V-7AAD double staining based flow cytometric analysis; type: functional; details: TDE = time-dependent effect; procedure, shortened: as §3
[13] = Induction of apoptosis in human CD34-positive and CD38-deficient hematopoietic progenitor cells assessed as early apoptotic cells at 10 uM after 24 hrs by annexin V based flow cytometric analysis
SK-BR-3 [14] = assay: Induction of apoptosis in human SKBR3 cells assessed as hypodiploid cell nuclei appearance after 24 hrs by annexin-V propidium iodide based flow cytometric analysis; type: functional; procedure, shortened: as §2
[15] = Induction of apoptosis in human CD34-positive and CD38-deficient hematopoietic progenitor cells assessed as cell death at 10 uM after 24 hrs by annexin V-7AAD double staining based flow cytometric analysis
[16] = Cytotoxicity against mouse BA/F3 cells expressing tyrosine kinase at <10 uM after 48 hrs by resazurin reduction assay; type: cell-based; details: baf3, 48 h
Procedure, shortened: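 15 Ba/F3 models, each proliferating through engineered expression of a specific tyrosine kinase. Compound incubated 48 h at concentrations below 10 µM, read by resazurin reduction. 9-point IC50 curves in three independent experiments.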

SK-BR-3 [17] = assay: Cell cycle arrest in human SKBR3 cells assessed as reduction in S phase after 24 hrs by FITC-conjugated annexin-V propidium iodide based flow cytometric analysis; type: functional; procedure, shortened: as §2
Jurkat [18] = assay: Induction of apoptosis in human Jurkat cells assessed as cell death at 100 uM after 24 hrs by annexin V-7AAD double staining based flow cytometric analysis; type: functional; procedure, shortened: as §3
PBMC = assay: Induction of apoptosis in PBMC at 10 uM after 24 hrs by annexin-V and 7AAD double staining based flow cytometric analysis; type: cell-based

Structure (SMILES)	Activity (SK-BR-3 [1])	Inhibition activity (Canavalia ensiformis)	Activity (SK-BR-3 [2])	other results
CCCCCCCCCCCCCCCCCCOC[C@H]1NC[C@H](O)[C@@H]1O	Active	inactive	Active	–
CCCCCCCC/C=C\CCCCCCCCOC[C@H]1NC[C@H](O)[C@@H]1O	–	–	–	Activity (SK-BR-3 [3]): Active; Activity (Jurkat [4]): 60%; Activity [5]: 40%; Activity (SK-BR-3 [6]): Active; IC50 (SK-BR-3 [1]; SK-BR-3, 72 h): 2 µM; Activity (SK-BR-3 [7]): Active; Activity (SK-BR-3 [8]): Active; Activity (Jurkat [9]): 40%; Activity (Jurkat [10]): 100%; IC50 (Jurkat [11]): 8 µM; Activity (Jurkat [12]): tde; Activity [13]: 20%; Activity (SK-BR-3 [14]): Active; Activity [15]: 60%; Activity [16]: Non-toxic; Activity (SK-BR-3 [17]): Active
CC/C=C\C/C=C\C/C=C\CCCCCCCCOC[C@H]1NC[C@H](O)[C@@H]1O	Active	inactive	Active	–
O[C@H]1[C@@H](O)CN[C@@H]1COCc1ccc(-c2ccccc2)cc1	–	Active	Active	Activity (Jurkat [18]): Active
O[C@H]1[C@@H](O)CN[C@@H]1COCc1ccccc1	–	inactive	inactive	–
CCCCCCCCCCOC[C@H]1NC[C@H](O)[C@@H]1O	Active	inactive	Active	–
CCCCCOC[C@H]1NC[C@H](O)[C@@H]1O	–	inactive	–	–
CCCCCCCOC[C@H]1NC[C@H](O)[C@@H]1O	–	inactive	inactive	–
CCCCCC/C=C\CCCCCCCCOC[C@H]1NC[C@H](O)[C@@H]1O	Active	inactive	Active	–
C=CCCCOC[C@H]1NC[C@H](O)[C@@H]1O	–	inactive	–	–
OC[C@H]1NC[C@H](O)[C@@H]1O [IMINORIBITOL]	–	–	inactive	Activity (Jurkat [10]): inactive; Activity (Jurkat [11]): inactive; Activity (PBMC): Non-toxic
CCCCCCCCCCCCCCOC[C@H]1NC[C@H](O)[C@@H]1O	–	inactive	–	–
CCCCC/C=C\C/C=C\CCCCCCCCOC[C@H]1NC[C@H](O)[C@@H]1O	Active	inactive	Active	–
